In ChEMBL document CHEMBL3870358, “Covalent Guanosine Mimetic Inhibitors of G12C KRAS” (ACS Med Chem Lett, 2017):

Key:
[1] = tested on: GTPase KRas (Homo sapiens), P01116 [G12C]; experiment: Binding affinity to GMP-stabilized FLAG-tagged KRAS G12C mutant (unknown origin) assessed as ratio of Kinact to Ki using desthiobiotin-GTP probe by alphascreen assay
Summary of the method: (§1)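 Nucleotide-free purified KRAS G12C, stabilized with excess GMP, incubated with compound. Remaining enzyme then labeled by a GTP-desthiobiotin acyl phosphate probe that reacts with Lys16, and detected with AlphaScreen reagents. Reaction rates were plotted against compound concentration and fit to kobs = kinact[I]/(Ki + [I]) to estimate kinact and Ki.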

[2] = molecular target: GTPase KRas (Homo sapiens, UniProt P01116, G12C); experiment: Binding affinity to GMP-stabilized FLAG-tagged KRAS G12C mutant (unknown origin) using desthiobiotin-GTP probe by alphascreen assay
Summary of the method: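 Nucleotide-free recombinant KRAS G12C purified and stabilised with excess GMP, incubated with compound, then probed with GTP-desthiobiotin acyl phosphate probe (reacts with Lys16). Desthiobiotinylated protein detected by AlphaScreen (ActivAlpha). Observed reaction rates plotted against compound concentration and fit to kobs = kinact[I]/(Ki + [I]) to extract kinact and Ki.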

[3] = tested on: GTPase KRas (Homo sapiens), P01116 [G12C]; experiment: Binding affinity to GMP-stabilized FLAG-tagged KRAS G12C mutant (unknown origin) assessed as inactivation constant using desthiobiotin-GTP probe by alphascreen assay; summary of the method: as §1
[4] = tested on: GTPase KRas (Homo sapiens), P01116 [G12C]; experiment: Binding affinity to recombinant GDP-loaded KRAS G12C mutant (unknown origin) assessed as half life at 115 uM by CPM-probe based fluorescence assay
Summary of the method: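 Chemosensor competition assay. Purified recombinant GDP-loaded KRAS G12C incubated with compound, then probed at several time points with a probe detecting free unreacted Cys12 thiol. Read-out combines GDP displacement kinetics with covalent inactivation.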

[5] = Binding affinity to Mg2+ ion assessed as compound concentration required to show half maximal Mg2+ dependent shift by 31P NMR analysis
[6] = Binding affinity to Mg2+ ion assessed as compound concentration required to reach Mg2+ dependent shift plateau by 31P NMR analysis

Chain of GTPase KRas (P01116 whole entry G12C): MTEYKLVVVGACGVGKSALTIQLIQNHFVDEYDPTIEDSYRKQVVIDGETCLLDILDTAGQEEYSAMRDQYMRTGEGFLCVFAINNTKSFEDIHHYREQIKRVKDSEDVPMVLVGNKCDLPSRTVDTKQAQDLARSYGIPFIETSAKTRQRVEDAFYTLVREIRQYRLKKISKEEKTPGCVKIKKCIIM
Chain of GTPase KRas (Homo sapiens), P01116 [G12C] (P01116 whole entry G12C): as above

Row | Activity [5] [equiv] | Activity [6] [equiv] | SMILES | Ratio [1] [min⁻¹ µM⁻¹] | Ki [2] [nM] | Kinact [3] [min⁻¹] | T1/2 [4] [h]
1 |  |  | Nc1nc2c(ncn2[C@@H]2O[C@H](COP(=O)(O)CP(=O)(O)O[C@@H]3CC[C@H](NC(=O)CCl)C3)[C@@H](O)[C@H]2O)c(=O)[nH]1 (mixture of isomers) | 0.02 | 50000 | 1 | 42
2 |  |  | CC(C)(CNC(=O)CCl)COP(=O)(O)CP(=O)(O)OC[C@H]1O[C@@H](n2cnc3c(=O)[nH]c(N)nc32)[C@H](O)[C@@H]1O | 0.028 | 5000 | 0.14 | 20
3 |  |  | Nc1nc2c(ncn2[C@@H]2O[C@H](COS(=O)(=O)NC(=O)OCCNC(=O)CCl)[C@@H](O)[C@H]2O)c(=O)[nH]1 | 0.05 | 5000 | 0.24 | 9.5
4 |  |  | Nc1nc2c(ncn2[C@@H]2O[C@H](CNc3c(NCCCNC(=O)CCl)c(=O)c3=O)[C@@H](O)[C@H]2O)c(=O)[nH]1 |  | > 25000 |  | 13
5 |  |  | Nc1nc2c(ncn2[C@@H]2O[C@H](COP(=O)(O)CP(=O)(O)O[C@@H]3CC[C@@H](NC(=O)CCl)C3)[C@@H](O)[C@H]2O)c(=O)[nH]1 (mixture of isomers) | 0.06 | 36000 | 2.3 | 64
6 |  |  | COC(=O)/C=C/CCCOP(=O)(O)CP(=O)(O)OC[C@H]1O[C@@H](n2cnc3c(=O)[nH]c(N)nc32)[C@H](O)[C@@H]1O |  | > 20000 |  | 120
7 |  |  | Nc1nc2c(ncn2[C@@H]2O[C@H](COP(=O)(O)OP(=O)(O)OCCNC(=O)CCl)[C@@H](O)[C@H]2O)c(=O)[nH]1 | 95 | 9 | 0.86 | 0.68
8 |  |  | Nc1nc2c(ncn2[C@@H]2O[C@H](COP(=O)(O)CP(=O)(O)OC3CCCN(C(=O)CCl)C3)[C@@H](O)[C@H]2O)c(=O)[nH]1 (mixture of isomers) | 0.16 | 3500 | 0.55 | 12
9 |  |  | Nc1nc2c(ncn2[C@@H]2O[C@H](COP(=O)(O)CP(=O)(O)OCCNC(=O)CCl)[C@@H](O)[C@H]2O)c(=O)[nH]1 | 0.02 | 2700 | 0.06 | 2.1
10 |  |  | Nc1nc2c(ncn2[C@@H]2O[C@H](COC(=O)CP(=O)(O)OCCNC(=O)CCl)[C@@H](O)[C@H]2O)c(=O)[nH]1 | 0.02 | 2200 | 0.053 | 47
11 |  |  | Nc1nc2c(ncn2[C@@H]2O[C@H](COP(=O)(O)C(F)P(=O)(O)OCCNC(=O)CCl)[C@@H](O)[C@H]2O)c(=O)[nH]1 (mixture of isomers) | 0.03 | 8000 | 0.21 | 6.6
12 |  |  | Nc1nc2c(ncn2[C@@H]2O[C@H](COP(=O)(O)CS(=O)(=O)NCCNC(=O)CCl)[C@@H](O)[C@H]2O)c(=O)[nH]1 | 0.2 | 1600 | 0.33 | 2.3
13 |  |  | Nc1nc2c(ncn2[C@@H]2O[C@H](COP(=O)(O)CP(=O)(O)OC3CCN(C(=O)CCl)C3)[C@@H](O)[C@H]2O)c(=O)[nH]1 (stereo not given in full) | 2.4 | 920 | 2.2 | 1.1
14 |  |  | C=CC(=O)NCCOP(=O)(O)OP(=O)(O)OC[C@H]1O[C@@H](n2cnc3c(=O)[nH]c(N)nc32)[C@H](O)[C@@H]1O | 7.6 | 280 | 2.12 | 0.6
15 |  |  | Nc1nc2c(ncn2[C@@H]2O[C@H](COP(=O)(O)C(F)(F)P(=O)(O)OCCNC(=O)CCl)[C@@H](O)[C@H]2O)c(=O)[nH]1 | 0.9 | 380 | 0.365 | 4.2
16 |  |  | Nc1nc2c(ncn2[C@@H]2O[C@H](COP(=O)(O)CC(=O)OCCNC(=O)CCl)[C@@H](O)[C@H]2O)c(=O)[nH]1 | 0.003 | 15200 | 0.055 | 84
17 | 0.5 | 2 | Nc1nc2c(ncn2[C@@H]2O[C@H](COP(=O)(O)OP(=O)(O)O)[C@@H](O)[C@H]2O)c(=O)[nH]1 |  |  |  | 
18 |  |  | Nc1nc2c(ncn2[C@@H]2O[C@H](COC(=O)CS(=O)(=O)NCCNC(=O)CCl)[C@@H](O)[C@H]2O)c(=O)[nH]1 |  | > 10000 |  | 24
19 |  |  | Nc1nc2c(ncn2[C@@H]2O[C@H](COP(=O)(O)CP(=O)(O)OCCCNC(=O)CCl)[C@@H](O)[C@H]2O)c(=O)[nH]1 | 0.2 | 374 | 0.07 | 2.5
20 | 0.5 | 2 | Nc1nc2c(ncn2[C@@H]2O[C@H](COP(=O)(O)OP(=O)(O)OP(=O)(O)O)[C@@H](O)[C@H]2O)c(=O)[nH]1 |  |  |  | 

Row | SMILES | Activity [5] [equiv] | Activity [6] [equiv] | Ratio [1] [min⁻¹ µM⁻¹] | Ki [2] [nM] | Kinact [3] [min⁻¹] | T1/2 [4] [h]
21 | Nc1nc2c(ncn2[C@@H]2O[C@H](COP(=O)(O)C(F)(F)P(=O)(O)OCCCNC(=O)CCl)[C@@H](O)[C@H]2O)c(=O)[nH]1 | < 20 |  | 0.8 | 382 | 0.3 | 1.06
